This note sets out measurements from ChEMBL document CHEMBL1122325, “2-[(Phenylthio)methyl]pyridine derivatives: new antiinflammatory agents” (1983).

Test [1] is filed under the species Rattus norvegicus. The test can be described thus: animal or person. In kind it is functional. Conditions: po.
For test [2], the species on record is Rattus norvegicus. The test can be described thus: (§1) Reduction in leukocyte numbers in rat pleural RPAR exudate; Nonactive. In kind it is functional, organism-based. An outline of the steps:
(§2)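 Fasted male Sprague-Dawley rats (160-200 g, 8-10/group) received BSA 3 mg/kg iv, then 1 h later intrapleural rabbit anti-BSA γ-globulin (0.2 mL); oral compound (four doses, 0.2% methylcellulose) or vehicle 30 min before. At 4 h, exudate volume and white cell count by phenol red dye dilution; percent inhibition versus control mean; ED50 by least-squares regression.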

For test [3], the species on record is Rattus norvegicus. The description is as §1. Format: functional, organism-based. The procedure, abridged:
as §2
This is another data set of the same source.

The species entered for test [4] is Rattus norvegicus. The test can be described thus: Reduction in exudate volume in rat pleural carrageenan test. Format: functional. An outline of the steps: (§3)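 Fasted male Sprague-Dawley rats (160-200 g, 8-10/group) dosed orally at four levels in 0.2% methylcellulose, or vehicle, 30 min before intrapleural carrageenin (125 μg in 0.2 mL saline); no iv BSA. Killed 4 h later; pleural exudate volume and white cells measured by phenol red dye dilution, inhibition calculated against vehicle controls.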

The species named for test [5] is Rattus norvegicus. The experiment in a line: Reduction in exudate volume in rat pleural RPAR test; Nonactive. Format: functional, organism-based. The procedure, abridged: as §2
The test system of test [6] is Rattus norvegicus. The experiment in a line: Inhibition of dermal RPAR in rats following p.o. administration; Not significant. In kind it is functional. The procedure, abridged: (§4)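 Male Sprague-Dawley rats (140-160 g, n=6/group), fasted 18 h, given iv BSA 0.15% w/v with 0.4% Evans Blue in saline, then test agent orally in 0.2% methylcellulose about 1 h later (three dose levels, vehicle controls). Anti-BSA rabbit γ-globulin injected intradermally 30 min post-dose; lesions excised at 4 h, dye-outlined diameters measured, percent inhibition of lesion area versus control; 40% inhibition dose by least-squares regression.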

Test [7] is filed under the species Rattus norvegicus. The experiment in a line: Reduction in leukocyte numbers in rat pleural RPAR exudate. In kind it is functional. An outline of the steps: as §2
The species named for test [8] is Rattus norvegicus. The test can be described thus: Reduction in exudate volume in rat pleural RPAR test. In kind it is functional. The procedure, abridged: as §2
The subject of test [9] is Rattus norvegicus. The experiment in a line: Inhibition of dermal RPAR in rats following p.o. administration. In kind it is functional. The procedure, abridged: as §4
Test [10] relates to Rattus norvegicus. The test can be described thus: Percent inhibition of rat dermal RPAR following 350 umol/kg p.o. administration. In kind it is functional. The following applies: po. The procedure, abridged:
as §4

The species entered for test [11] is Rattus norvegicus. The test can be described thus: Reduction in leukocyte numbers in rat pleural carrageenan test. Format: functional. The procedure, abridged:
as §3

The structures appear in SMILES notation. Activity calls are given as the source filed them. No cut-off for these calls is given here.

In the test listed under Rattus norvegicus [1], `c1ccc(CSc2nc3ccccc3o2)nc1` registered an inhibition in vivo at 350 µmol/kg of 26%.
Take `COc1ccc2c(c1)c(CC(=O)O)c(C)n2C(=O)c1ccc(Cl)cc1` [INDOMETHACIN]: the ED50 entry in the test listed under Rattus norvegicus [2], in the test listed under Rattus norvegicus [3] and in the test listed under Rattus norvegicus [5] was “inactive” throughout. The same compound showed a 50% effective dose (ED50) in the test filed under Rattus norvegicus [4] of 3 µmol/kg. For the same compound, the ED40 entry in the test with Rattus norvegicus [6] is “inactive”.
As for `Brc1ccc(SCc2cc(-c3ccccc3)ccn2)cc1`, the ED40 entry with Rattus norvegicus [6] is “inactive”.
Take `CC(=O)Nc1ccc(SCc2ccccn2)cc1`: the inhibition in vivo at 350 µmol/kg in the test filed under Rattus norvegicus [1] was 30%.
In the case of `Cl.Fc1ccc(SCc2ccccn2)cc1`, the ED50 in the test listed under Rattus norvegicus [7] amounted to 129 µmol/kg; in the test filed under Rattus norvegicus [8] it was 137 µmol/kg. The compound further came in with an ED40 in the test on Rattus norvegicus [9] of 159 µM/kg.
Regarding `Cl.[O-][n+]1ccccc1CSc1ccc(Br)cc1`, in the test with Rattus norvegicus [9], the ED40 is 148 µM/kg.
On to `Clc1ccnc(CSc2ccc(Br)cc2)c1`, for which the ED40 result with Rattus norvegicus [6] was “inactive”.
Compound `Cl.O=S(=O)(Cc1ccccn1)c1ccc(Br)cc1` registered an ED40 in the test with Rattus norvegicus [9] of 192 µM/kg.
As for `c1ccc(CSc2nc3ccccc3s2)nc1`, the ED40 result with Rattus norvegicus [6] is “inactive”.
On the same count and under the same terms, under `Clc1cccc(CSc2ccc(Br)cc2)n1` stands “inactive”; under `Cc1ccc(O)c(CSc2ccc(Br)cc2)n1`, “inactive”.
Take `Brc1ccc(CSc2ccccn2)cc1`: the inhibition in vivo at 350 µmol/kg in the test listed under Rattus norvegicus [1] was 36%.
`Cl.FC(F)(F)c1cccc(SCc2ccccn2)c1` displayed an ED40 in the test on Rattus norvegicus [9] of 307 µM/kg.
As for `C[n+]1ccccc1CSc1ccc(Br)cc1`, the inhibition in vivo at 350 µmol/kg in the test filed under Rattus norvegicus [1] was 22%.
`Cl.Cl.c1ccc(CSc2ccncc2)nc1` registered an ED40 in the test on Rattus norvegicus [9] of 149 µM/kg.
Turning to `Brc1ccc(SCCc2ccccn2)cc1`, the ED40 result with Rattus norvegicus [6] is “inactive”.
In the case of `CC(C)(C)c1ccc(SCc2ccccn2)cc1`, the inhibition in vivo at 350 µmol/kg in the test listed under Rattus norvegicus [1] was 34%.
In the case of `Cl.Clc1ccc(SCc2ccccn2)cc1`, the figures for the ED50 in the test listed under Rattus norvegicus [7] and in the test listed under Rattus norvegicus [8] were 162 µmol/kg and 154 µmol/kg, respectively. The ED40 with Rattus norvegicus [9] was determined as 186 µM/kg.
As for `COc1ccc(SCc2ccccn2)cc1.Cl`, the Inhibition in the test on Rattus norvegicus [6] was determined as 23%.
Compound `Brc1ccc(SCc2ccncc2)cc1` displayed an inhibition in vivo at 350 µmol/kg in the test listed under Rattus norvegicus [1] of 26%.
As for `Cl.[O-][S+](Cc1ccccn1)c1ccc(Br)cc1` (stereo unspecified), in the test with Rattus norvegicus [9], the ED40 was 216 µM/kg.
As to `COc1cccc(SCc2ccccn2)c1.Cl`, the ED40 with Rattus norvegicus [9] came out at 273 µM/kg.
In the test on Rattus norvegicus [9], `CN1CCCCC1CSc1ccc(Br)cc1.Cl` (stereo unspecified) yielded an ED40 of 159 µM/kg.
Take `Cl.c1ccc(CSc2ncccn2)nc1`: the ED40 in the test with Rattus norvegicus [9] came to 283 µM/kg.
Same read-out and setting: under `Brc1ccccc1SCc1ccccn1.Cl` stands 282 µM/kg.
Still for that read-out and setting: the figure for `Cl.Clc1cccc(SCc2ccccn2)c1` is 223 µM/kg; for `Brc1ccc(SCC2CCCCN2)cc1` (stereo unspecified) it is 430 µM/kg.
For the compound `COc1cccnc1CSc1ccc(Br)cc1`, the inhibition in vivo at 350 µmol/kg with Rattus norvegicus [10] came out at 26%.
Compound `Cc1cccc(CSc2ccc(Br)cc2)n1` displayed an inhibition in vivo at 350 µmol/kg in the test listed under Rattus norvegicus [1] of 28%.
As to `Brc1ccc(SCc2ccccn2)cc1.Cl`, the ED50 was found to be 142 µmol/kg in the test filed under Rattus norvegicus [4], 73 µmol/kg in the test listed under Rattus norvegicus [7], 215 µmol/kg in the test filed under Rattus norvegicus [11] and 82 µmol/kg in the test listed under Rattus norvegicus [8]. The compound further showed an ED40 in the test with Rattus norvegicus [9] of 151 µM/kg.
For `Cl.Clc1ccccc1SCc1ccccn1`, the ED40 in the test on Rattus norvegicus [9] stood at 300 µM/kg.
In the case of `c1ccc(CCc2ccccn2)cc1`, in the test listed under Rattus norvegicus [1], the inhibition in vivo at 350 µmol/kg amounted to 36%.
On the same count and under the same terms, under `Nc1ccc(SCc2ccccn2)cc1` stands 25%.
For `Cl.Oc1nc(SCc2ccccn2)nc2ccccc12`, the ED40 in the test on Rattus norvegicus [9] was found to be 177 µM/kg.
Take `C[C@]12CCC(=O)C=C1CC[C@@H]1[C@@H]2[C@@H](O)C[C@@]2(C)[C@H]1CC[C@]2(O)C(=O)CO` [HYDROCORTISONE]: the ED50 in the test listed under Rattus norvegicus [4] came out at 33 µmol/kg; in the test listed under Rattus norvegicus [7], 50 µmol/kg; in the test listed under Rattus norvegicus [11], 25 µmol/kg; in the test filed under Rattus norvegicus [8] it was 38 µmol/kg. The compound also had an ED40 in the test with Rattus norvegicus [9] of 33 µM/kg.
On to `Oc1cccnc1CSc1ccc(Br)cc1`, for which the ED40 entry in the test with Rattus norvegicus [6] was “inactive”.
With `Cc1cc(C(C)(C)C)ccc1SCc1ccccn1`, the inhibition in vivo at 350 µmol/kg in the test listed under Rattus norvegicus [1] is 30%.
Consider `Brc1ccc(CSCc2ccccn2)cc1`, for which the inhibition in vivo at 350 µmol/kg in the test listed under Rattus norvegicus [1] was 31%.
Take `Brc1ccc(NCc2ccccn2)cc1`: the ED40 result with Rattus norvegicus [6] was “inactive”.
Take `Cl.Clc1ccc(SCc2ccccn2)cc1Cl`: the ED40 with Rattus norvegicus [9] was 402 µM/kg.
For the compound `Brc1ccc(SCc2cccc(CSc3ccc(Br)cc3)n2)cc1`, in the test on Rattus norvegicus [6], the ED40 entry was “inactive”.
In the case of `Cc1cccnc1CSc1ccc(Br)cc1`, the inhibition in vivo at 350 µmol/kg in the test filed under Rattus norvegicus [1] was determined as 25%.
The same measure, in the same setting: under `c1ccc(CSC2CCCCC2)nc1` stands 21%.
Regarding `Cc1ccc(SCc2ccccn2)cc1`, the ED40 result with Rattus norvegicus [6] is “inactive”.
In the case of `Clc1ccc(Cc2ccccn2)cc1`, in the test listed under Rattus norvegicus [1], the inhibition in vivo at 350 µmol/kg is 35%.
Consider `Cl.c1ccc(SCc2ccccn2)cc1`, for which the ED50 was determined as 252 µmol/kg in the test listed under Rattus norvegicus [7] and 172 µmol/kg in the test listed under Rattus norvegicus [8]. This compound also returned an ED40 in the test with Rattus norvegicus [9] of 101 µM/kg.
Regarding `Cc1ccc(CSc2ccc(Br)cc2)nc1`, the ED40 result in the test on Rattus norvegicus [6] is “inactive”.
`CC(Sc1ccc(Br)cc1)c1ccccn1.Cl` (stereo unspecified) displayed an ED40 in the test with Rattus norvegicus [9] of 212 µM/kg.
`Clc1ccc(OCc2ccccn2)cc1` displayed an inhibition in vivo at 350 µmol/kg in the test filed under Rattus norvegicus [1] of 39%.
With `Brc1ccc(SCc2cccnc2)cc1`, the inhibition in vivo at 350 µmol/kg in the test listed under Rattus norvegicus [1] amounted to 23%.
In the case of `Brc1ccc(Sc2ccccn2)cc1.Cl`, the ED40 in the test on Rattus norvegicus [9] turned out to be 369 µM/kg.
As for `Oc1ccc(SCc2ccccn2)cc1`, in the test on Rattus norvegicus [6], the ED40 result is “inactive”.
Turning to `Cl.O=[N+]([O-])c1ccc(SCc2ccccn2)cc1`, the ED40 in the test with Rattus norvegicus [9] amounted to 233 µM/kg.

One may read the inhibition in vivo as how much of the control response was suppressed. The low end stands for little suppression, the high end for strong suppression. As usually defined, the ED50 is the dose at which the effect has come halfway, by size or by number of responders. In general, Inhibition refers to how much of the control response was suppressed. A higher Inhibition goes with a response far below the control.
